# From ChEMBL document CHEMBL5058577, “EUbOPEN Chemogenomics Library 2 (Multiplex)” (2022)
# Test system: Fibroblast
# Experiment: Multiplex assay against human fibroblast
# Type: toxicity, cell-based
# How it was run: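 Four dyes were applied at seeding to live cells: Hoechst33342, BioTracker Green Microtubule Cytoskeleton Dye, MitoTracker Red and Annexin V Alexa Fluor 680. Imaging after compound addition used a CQ1 microscope at 37°C and 5% CO2. CellPathfinder machine-learning gating then sorted cells into Hoechst high-intensity objects or normal cells, normal cells into healthy, pyknosed or fragmented nuclei, and pyknosed cells into mitotic or apoptotic, with tubulin, mitochondrial-mass and membrane-permeability phenotypes given as per cents of healthy-nucleus cells.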
# [1] = 12 h, 1 µM, compound concentration 1 uM, replicate 1
# [2] = 12 h, 1 µM, compound concentration 1 uM, replicate 2
# [3] = 12 h, 10 µM, compound concentration 10 uM, replicate 1
# [4] = 12 h, 10 µM, compound concentration 10 uM, replicate 2
# [5] = 24 h, 1 µM, compound concentration 1 uM, replicate 1
# [6] = 24 h, 1 µM, compound concentration 1 uM, replicate 2
# [7] = 24 h, 10 µM, compound concentration 10 uM, replicate 1
# [8] = 24 h, 10 µM, compound concentration 10 uM, replicate 2
# [9] = 48 h, 1 µM, compound concentration 1 uM, replicate 1
# [10] = 48 h, 1 µM, compound concentration 1 uM, replicate 2
# [11] = 48 h, 10 µM, compound concentration 10 uM, replicate 1
# [12] = 48 h, 10 µM, compound concentration 10 uM, replicate 2
structure (smiles),measurement,setting,value
COc1cc(Nc2ncc3c(n2)-c2ccc(Cl)cc2C(c2c(F)cccc2OC)=NC3)ccc1C(=O)O [ALISERTIB],Population Apoptotic (%),[1],39%
same,Population Fragmented Nuclei (%),[1],11%
same,Population Healthy Nuclei (%),[1],66%
same,Population Hoechst High Intensity Objects (%),[1],1%
same,Population Membrane Permeable-Phenotype (%),[1],2%
same,Population Mitochondria Different-Phenotype (%),[1],4%
same,Population Mitotic Cells (%),[1],60%
same,Population Normal (%),[1],98%
same,Population Pyknosed Nuclei (%),[1],21%
same,Population Tubulin-Different-Phenotype (%),[1],23%
same,Population Apoptotic (%),[2],42%
same,Population Fragmented Nuclei (%),[2],18%
same,Population Healthy Nuclei (%),[2],47%
same,Population Hoechst High Intensity Objects (%),[2],8%
same,Population Membrane Permeable-Phenotype (%),[2],7%
same,Population Mitochondria Different-Phenotype (%),[2],7%
same,Population Mitotic Cells (%),[2],57%
same,Population Normal (%),[2],91%
same,Population Pyknosed Nuclei (%),[2],33%
same,Population Tubulin-Different-Phenotype (%),[2],41%
same,Population Apoptotic (%),[3],56%
same,Population Fragmented Nuclei (%),[3],28%
same,Population Healthy Nuclei (%),[3],47%
same,Population Hoechst High Intensity Objects (%),[3],13%
same,Population Membrane Permeable-Phenotype (%),[3],1%
same,Population Mitochondria Different-Phenotype (%),[3],22%
same,Population Mitotic Cells (%),[3],43%
same,Population Normal (%),[3],86%
same,Population Pyknosed Nuclei (%),[3],24%
same,Population Tubulin-Different-Phenotype (%),[3],69%
same,Total Cell Count,[3],209
same,Population Apoptotic (%),[4],48%
same,Population Fragmented Nuclei (%),[4],35%
same,Population Healthy Nuclei (%),[4],30%
same,Population Hoechst High Intensity Objects (%),[4],8%
same,Population Membrane Permeable-Phenotype (%),[4],4%
same,Population Mitochondria Different-Phenotype (%),[4],16%
same,Population Mitotic Cells (%),[4],51%
same,Population Normal (%),[4],91%
same,Population Pyknosed Nuclei (%),[4],33%
same,Population Tubulin-Different-Phenotype (%),[4],64%
same,Total Cell Count,[4],89
same,Population Apoptotic (%),[5],36%
same,Population Fragmented Nuclei (%),[5],12%
same,Population Healthy Nuclei (%),[5],69%
same,Population Hoechst High Intensity Objects (%),[5],2%
same,Population Membrane Permeable-Phenotype (%),[5],2%
same,Population Mitochondria Different-Phenotype (%),[5],6%
same,Population Mitotic Cells (%),[5],63%
same,Population Normal (%),[5],97%
same,Population Pyknosed Nuclei (%),[5],18%
same,Population Tubulin-Different-Phenotype (%),[5],28%
same,Total Cell Count,[5],123
same,Population Apoptotic (%),[6],48%
same,Population Fragmented Nuclei (%),[6],26%
same,Population Healthy Nuclei (%),[6],47%
same,Population Hoechst High Intensity Objects (%),[6],4%
same,Population Membrane Permeable-Phenotype (%),[6],4%
same,Population Mitotic Cells (%),[6],51%
same,Population Normal (%),[6],95%
same,Population Pyknosed Nuclei (%),[6],26%
same,Population Tubulin-Different-Phenotype (%),[6],47%
same,Population Apoptotic (%),[7],64%
same,Population Fragmented Nuclei (%),[7],29%
same,Population Healthy Nuclei (%),[7],44%
same,Population Hoechst High Intensity Objects (%),[7],13%
same,Population Membrane Permeable-Phenotype (%),[7],1%
same,Population Mitochondria Different-Phenotype (%),[7],24%
same,Population Mitotic Cells (%),[7],35%
same,Population Normal (%),[7],86%
same,Population Pyknosed Nuclei (%),[7],25%
same,Population Tubulin-Different-Phenotype (%),[7],68%
same,Total Cell Count,[7],191
same,Population Apoptotic (%),[8],56%
same,Population Fragmented Nuclei (%),[8],45%
same,Population Healthy Nuclei (%),[8],36%
same,Population Hoechst High Intensity Objects (%),[8],5%
same,Population Membrane Permeable-Phenotype (%),[8],0%
same,Population Mitochondria Different-Phenotype (%),[8],9%
same,Population Mitotic Cells (%),[8],43%
same,Population Normal (%),[8],94%
same,Population Pyknosed Nuclei (%),[8],18%
same,Population Tubulin-Different-Phenotype (%),[8],71%
same,Total Cell Count,[8],93
same,Population Apoptotic (%),[9],57%
same,Population Fragmented Nuclei (%),[9],15%
same,Population Healthy Nuclei (%),[9],65%
same,Population Hoechst High Intensity Objects (%),[9],5%
same,Population Membrane Permeable-Phenotype (%),[9],4%
same,Population Mitochondria Different-Phenotype (%),[9],5%
same,Population Mitotic Cells (%),[9],42%
same,Population Normal (%),[9],94%
same,Population Pyknosed Nuclei (%),[9],19%
same,Population Tubulin-Different-Phenotype (%),[9],32%
same,Total Cell Count,[9],115
same,Population Apoptotic (%),[10],38%
same,Population Fragmented Nuclei (%),[10],33%
same,Population Healthy Nuclei (%),[10],42%
same,Population Membrane Permeable-Phenotype (%),[10],7%
same,Population Mitotic Cells (%),[10],61%
same,Population Pyknosed Nuclei (%),[10],24%
same,Population Tubulin-Different-Phenotype (%),[10],54%
same,Population Apoptotic (%),[11],84%
same,Population Fragmented Nuclei (%),[11],38%
same,Population Healthy Nuclei (%),[11],35%
same,Population Hoechst High Intensity Objects (%),[11],23%
same,Population Membrane Permeable-Phenotype (%),[11],5%
same,Population Mitochondria Different-Phenotype (%),[11],37%
same,Population Mitotic Cells (%),[11],15%
same,Population Normal (%),[11],76%
same,Population Pyknosed Nuclei (%),[11],26%
same,Population Tubulin-Different-Phenotype (%),[11],80%
same,Total Cell Count,[11],188
same,Population Apoptotic (%),[12],66%
same,Population Fragmented Nuclei (%),[12],37%
same,Population Healthy Nuclei (%),[12],51%
same,Population Hoechst High Intensity Objects (%),[12],8%
same,Population Membrane Permeable-Phenotype (%),[12],2%
same,Population Mitochondria Different-Phenotype (%),[12],15%
same,Population Mitotic Cells (%),[12],33%
same,Population Normal (%),[12],91%
same,Population Pyknosed Nuclei (%),[12],11%
same,Population Tubulin-Different-Phenotype (%),[12],65%
same,Total Cell Count,[12],85
